# This is a sample that favours compounds with a hit; in the whole collection about 2.5% have one here.
# SIAE inh = human SIAE inhibition, primary screen | Q9HAT2 | SIAE FP-Rh probe binding, fluorescence polarization | inhibition, % at 9.66 µM | actives 0.69% (n = 370,000);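 active = inhibition above a cutoff: mean of compounds within the control limits plus 3 SD of those, cut at about 17% in these data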;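 note: 0% = plate median of compound wells and 100% = probe without SIAE protein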
# PRMT1 FP inh = PRMT1 (human) inhibition, primary screen. recombinant PRMT1, activity-based probe fluorescence polarization. inhibition, % at 2.79 µM. actives 1.3% (n = 370,000);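 active = inhibition above about 21% made by adding two undisclosed values, limit read from the data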
# Target sequence (Q99873 whole entry, looked up): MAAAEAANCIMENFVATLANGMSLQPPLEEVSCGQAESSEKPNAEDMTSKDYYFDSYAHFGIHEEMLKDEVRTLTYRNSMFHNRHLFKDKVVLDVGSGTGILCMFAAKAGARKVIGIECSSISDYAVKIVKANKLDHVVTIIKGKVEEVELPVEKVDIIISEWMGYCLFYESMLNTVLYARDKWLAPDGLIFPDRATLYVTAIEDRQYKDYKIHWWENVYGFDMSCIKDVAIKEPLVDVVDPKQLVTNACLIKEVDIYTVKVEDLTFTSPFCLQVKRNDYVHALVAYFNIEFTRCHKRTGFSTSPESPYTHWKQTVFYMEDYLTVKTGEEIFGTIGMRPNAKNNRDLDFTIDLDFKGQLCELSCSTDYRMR
# TCR-CD3 inh = inhibitors of human TCR-CD3 interaction; AID 651800; TAMRA-labeled TCR probe fluorescence, biochemical; actives 0.37% (n = 360,000); inhibition, % at 9.4 µM; in the data active = inhibition above about 19%;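 note: recombinant mutant TCR 2C K166C tagged with TAMRA read by polarization; 0% = receptor in buffer alone and 100% = receptor with positive control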
# HTRA1 inhibitor = HTRA1 (human) protease inhibition; Q92743; inhibition, % at 5.96 µM; AID 504803; actives 0.5% (n = 340,000); recombinant HTRA1, FP-rhodamine activity-based probe, fluorescence polarization; in the data active = inhibition above about 36%;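 note: 0% = enzyme with DMSO and 100% = wells lacking enzyme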
# ABHD4 inh = inhibitors of mouse ABHD4; actives 0.54% (n = 370,000); Q8VD66; purified mABHD4, FP-Rh probe fluorescence polarization; inhibition, % at 8.92 µM; AID 720543;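 active = inhibition exceeding the mean over every tested compound plus 3 SD, cut at about 30% in these data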;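 note: 0% = plate median of compound wells and 100% = S159A mutant with DMSO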
#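 Test system: mABHD4 protein; Read-out basis: % inhibition; Incubation: 45 min + 60 min at 25 °C; Repeats: single replicate; Technique: fluorescence polarization with parallel and perpendicular emission, 525/598 nm; Compound: 8.92 µM, single dose; Benchmarks: full inhibition S159A mutant plus DMSO, zero as sample-well median.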
# PRMT1 confirm = PRMT1 (human) inhibition, FP confirmation | recombinant His-PRMT1, activity-based probe fluorescence polarization | shares compounds with PRMT1 FP inh | actives 42% (n = 3,300) | inhibition, % at 2.79 µM;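 active = mean inhibition across replicates above the hit cutoff derived for the earlier primary screen, cut at about 22% in these data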
# An asterisk follows results filed as active; · = no result shown.
SMILES,SIAE inh,PRMT1 FP inh,TCR-CD3 inh,HTRA1 inhibitor,ABHD4 inh,PRMT1 confirm
CCC(=O)Nc1ccc(Nc2ccccc2)cc1,6.0,-0.9,5.8,21.1,-3.4,·
CC1CCCN(CCCNS(=O)(=O)c2cc3c(cc2Br)CCN3C(=O)C2CC2)C1 (centres undefined),-1.6,3.9,·,·,2.0,·
O=C(O)c1ccccc1NS(=O)(=O)c1cccc(-n2sc3ccccc3c2=O)c1,-21.2,93.6*,0.0,-0.9,3.2,93.0*
COCc1cc(C)c(C#N)c(=S)[nH]1,·,·,·,-0.8,·,·
COC(=O)CNC(=O)CNC1(C(=O)NCCc2c[nH]c3ccccc23)CCCCC1,9.2,5.3,·,·,-2.9,·
CCNC(=S)Nc1cc(-c2ccc(Cl)cc2)[nH]n1,-2.9,43.6*,2.6,-16.5,-9.9,28.6*
O=C(O)c1cc(=S)nc[nH]1,1.9,38.7*,-4.6,-3.2,15.9,60.0*
COc1ccc(/C=C/C(=O)NC2=NCCS2)c(OC)c1,4.3,-2.0,·,·,0.4,·
O=[N+]([O-])c1ccc(-c2csc3[n+]2CCS3)cc1,0.0,46.9*,4.5,-1.8,9.2,3.0
CC(=O)CSc1nc2c(c(=O)[nH]c(=O)n2C)n1Cc1cccc(Br)c1,4.4,36.3*,-11.1,1.9,-14.8,13.5
CC1(C)Cc2c(C#N)c(N)sc(=S)c2CO1,-4.6,46.1*,-4.7,3.9,2.7,20.0
COc1ccccc1NC(c1cccnc1)c1ccc2cccnc2c1O (centres undefined),9.5,18.1,9.0,25.6,4.1,·
Cn1cnc([N+](=O)[O-])c1Sc1ncn[nH]1,2.2,-2.7,-11.5,4.2,5.5,·
COCCN(CCOC)C(=O)[C@@H](Cc1ccccc1)NC(=O)[C@H]1O[C@@H](n2ccc(N)nc2=O)[C@H](O)[C@@H]1O,5.0,-0.8,-3.1,·,-4.6,·
Cc1ccccc1N1C(=O)c2cccc3c(N(C)CCO)ccc(c23)C1=O,3.5,71.4*,4.2,-1.9,2.2,62.6*
O=C(CC(Sc1ccccc1)c1cccs1)c1ccco1 (centres undefined),-4.6,80.3*,-3.2,-12.5,2.0,83.4*
Cc1ccccc1CS(=O)(=O)Cc1ccc(C(=O)Nc2c(C)cccc2C)o1,-3.3,5.8,·,·,4.8,·
NC(=O)c1sc2nc(-c3cccnc3)ccc2c1N,5.7,7.7,5.0,·,2.3,·
O=C1CC(NCCc2ccccc2)C(=O)N1CCc1ccccc1 (centres undefined),0.8,37.7*,0.6,11.2,0.1,-0.3
COc1cc(C2CC(=O)N3CN(c4ccccc4C)CSC3=C2C#N)cc(OC)c1OC (centres undefined),-7.8,38.5*,0.1,·,8.4,45.8*
c1ccc(-c2ccc(CNc3nc(-c4ccccn4)nnc3-c3ccccc3)cc2)cc1,-7.2,-5.2,·,·,5.6,·
O=C1CCSc2c1ccc1ccccc21,-5.3,29.3*,-2.2,-0.9,-9.1,-1.5
CSc1ccc(C(=O)NCC2CCN(C(=O)C(=O)c3cc4ccccc4o3)CC2)cc1,-0.7,2.0,-3.9,·,0.2,·
CCc1cc2c(nc1CC)CCCN2S(=O)(=O)c1c(C)noc1C,-7.2,3.1,-4.9,·,11.4,·
COc1ccc(C2CC(c3ccccc3)=NN2c2ccc(C(N)=O)cc2)cc1 (centres undefined),7.7,4.2,0.5,2.3,7.3,·
SMILES,SIAE inh,PRMT1 FP inh,TCR-CD3 inh,HTRA1 inhibitor,ABHD4 inh,PRMT1 confirm
CCN1CCSc2ccc(C(=O)NCc3ccccc3F)cc21,8.1,51.9*,8.2,-8.8,3.3,4.4
COc1cc(O)c(C=NN2C(=O)CSC2=S)c(OC)c1,1.6,26.6*,14.4,2.6,26.8,32.4*
CCCCOc1ccc(N2C(=O)CC(NCCc3ccc(S(N)(=O)=O)cc3)C2=O)cc1 (centres undefined),3.9,40.2*,3.5,-4.1,2.4,5.9
COC(=O)C1=C(Nc2ccccc2NC(=O)c2ccccc2C(=O)O)CSC1,5.3,25.7*,5.6,-2.5,8.2,6.5
COc1ccc(-c2cc(-c3nnc(SCC(=O)Nc4nccs4)n3N)[nH]n2)cc1,-6.1,-6.0,·,·,-3.8,·
CCN(C(=O)CSc1nnc(-c2ccc(C)cc2)n1N)c1c(N)n(Cc2ccccc2)c(=O)[nH]c1=O,-5.7,-0.5,-1.1,0.3,6.3,·
CCOC(=O)CC(=O)CSc1nc(-c2cccnc2)ccc1C#N,-15.9,55.9*,-6.3,-0.2,-0.9,5.5
CC(C)CN1C=C2C(=O)C(C)(OC(=O)C3CCCC3)C(=O)C=C2C=C1c1ccsc1 (centres undefined),8.0,6.0,4.6,26.2,13.0,·
COc1ccc(/C=N/Nc2cc(C)nc3c(C)cccc23)cc1,-4.2,-5.4,-3.6,-22.3,9.1,·
COc1ccc(S[C@]2(C(=O)N(C)C)CC(=O)N[C@@H]2c2ccc(OC)cc2)cc1,2.8,12.4,·,·,-2.8,·
CCC(=O)Nc1nc(C)c(-c2csc(Nc3cccc(O)c3)n2)s1,13.7,48.9*,-5.5,12.3,-2.8,4.9
COC(=O)C1CCN(C(=O)c2ccc3nccnc3c2)CC1,3.4,26.1*,-3.3,7.0,6.8,3.9
CCC[C@H]1[C@H](N)CC[C@@]23CCCN2C(=O)CCC[C@@H]13,3.2,1.6,·,·,-5.4,·
Cc1cc(C)nc(SCCN2CCCCC2)n1,-7.2,26.4*,0.9,9.9,-7.2,20.6
Cc1ccc(Nc2n[nH]c(=S)s2)c(C)c1,8.7,35.4*,1.0,-4.1,7.7,35.8*
O=C(NNC(=O)c1cc2ccccc2o1)c1ccncc1,5.9,-2.2,6.9,2.5,4.2,·
CN(C)S(=O)(=O)c1ccc(Cl)c(C(=O)Nc2nc3ccccc3[nH]2)c1,-2.5,0.3,-2.8,-2.4,1.6,·
CCN(CC)CCn1c(=N)n(CCOc2ccccc2)c2ccccc21,-2.5,-1.9,-5.9,2.7,6.6,·
COc1ccc(-c2ccc3c(n2)CCCN3S(=O)(=O)c2ccccc2)cc1,-3.5,-2.9,-4.8,·,-2.9,·
N#CCC[C@@H]1CC[C@]2(CCCN(C(=O)C3CCCCC3)C2)O1,4.8,3.7,·,·,6.1,·
COc1cccc(C(=O)NCCN2C(=O)C3C4C=CC(C4)C3C2=O)c1 (centres undefined),5.5,2.1,·,·,-2.1,·
CCN1C[C@@H]2[C@@H]3C(=O)N(Cc4ccccc4)C(=O)[C@@H]3[C@](CC)(C(=O)OC)N2C1=NCc1ccccc1,9.7,31.7*,8.0,-2.4,15.3,5.8
COP(=O)(O)C[C@@H]1CCc2cc(C)cc([C@H](CC(C)C)NC(=O)OCc3ccccc3)c2O1,2.2,5.9,·,·,-3.5,·
COC(=O)C1CN(Cc2cn(Cc3ccc(Cl)cc3)nn2)CCS(=O)(=O)N1Cc1ccc(Cl)cc1 (centres undefined),-0.3,-2.2,·,·,3.8,·
CCC(Sc1nc(-c2cccc(OC)c2)c(C#N)c(=O)[nH]1)C(=O)Nc1nnc(C(C)C)s1 (centres undefined),-6.1,4.4,-7.5,-13.2,-1.6,·

# Bioassay records deposited in PubChem by The Scripps Research Institute Molecular Screening Center.
